Measured values: ChEMBL document CHEMBL1125157, “Synthesis and biological evaluation of 14-alkoxymorphinans. 3. Extensive study on cyprodime-related compounds” (J Med Chem, 1990)
Activity calls are given as the source filed them. No cut-off for these calls is given here.

Columns and labels:
[1] = molecular target: Opioid receptors; mu & kappa (Homo sapiens) (UniProt P41145+P35372); assay: Selectivity ratio was determined using the Ke value of kappa receptor to that of mu receptor
Outline: (§1)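 Selectivity is the ratio of Ke values from mouse vas deferens antagonism, with Ke = [antagonist]/(DR − 1). DADLE gave the δ value, ethylketocyclazocine the κ value and normorphine the μ value. Antagonist concentrations gave a dose ratio of 3–10.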

[2] = molecular target: T1, Opioid receptors; mu & delta (Homo sapiens) (UniProt P41143+P35372); assay: Selectivity ratio was determined using the Ke value of Opioid receptor delta 1 to that of Opioid receptor mu 1; outline: as §1
T1 sequence (P35372 whole entry, looked up): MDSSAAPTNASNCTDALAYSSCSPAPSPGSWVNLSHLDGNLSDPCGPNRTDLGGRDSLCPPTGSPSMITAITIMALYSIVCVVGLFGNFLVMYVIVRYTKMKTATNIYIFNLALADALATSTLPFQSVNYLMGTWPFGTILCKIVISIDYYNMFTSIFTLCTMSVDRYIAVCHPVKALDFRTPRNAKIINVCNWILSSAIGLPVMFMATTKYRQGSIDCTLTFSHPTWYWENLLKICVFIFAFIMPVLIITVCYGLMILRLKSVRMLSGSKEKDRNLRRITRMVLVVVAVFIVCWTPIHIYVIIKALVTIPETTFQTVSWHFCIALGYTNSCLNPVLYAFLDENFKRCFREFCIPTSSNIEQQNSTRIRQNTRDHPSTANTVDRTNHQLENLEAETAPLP
T1 sequence (P41143 whole entry, looked up): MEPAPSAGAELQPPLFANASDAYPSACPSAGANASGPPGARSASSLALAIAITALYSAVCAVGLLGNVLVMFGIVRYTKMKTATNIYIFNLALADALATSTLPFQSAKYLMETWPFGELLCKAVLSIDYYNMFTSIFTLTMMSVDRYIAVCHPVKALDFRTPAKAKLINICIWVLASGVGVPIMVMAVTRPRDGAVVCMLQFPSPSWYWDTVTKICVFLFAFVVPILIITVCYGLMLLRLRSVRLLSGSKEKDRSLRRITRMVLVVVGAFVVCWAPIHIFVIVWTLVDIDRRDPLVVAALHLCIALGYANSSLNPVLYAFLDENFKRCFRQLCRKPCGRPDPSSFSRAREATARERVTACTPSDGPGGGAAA

[3] = molecular target: Mu-type opioid receptor (Mus musculus) (UniProt P42866); assay: Agonist potency against Opioid receptor mu 1 expressed as the ratio of the ED40 concentrations of the normorphine and compound in guinea pig ileum; format: functional, tissue-based
Mu-type opioid receptor (Mus musculus), sequence (P42866 whole entry): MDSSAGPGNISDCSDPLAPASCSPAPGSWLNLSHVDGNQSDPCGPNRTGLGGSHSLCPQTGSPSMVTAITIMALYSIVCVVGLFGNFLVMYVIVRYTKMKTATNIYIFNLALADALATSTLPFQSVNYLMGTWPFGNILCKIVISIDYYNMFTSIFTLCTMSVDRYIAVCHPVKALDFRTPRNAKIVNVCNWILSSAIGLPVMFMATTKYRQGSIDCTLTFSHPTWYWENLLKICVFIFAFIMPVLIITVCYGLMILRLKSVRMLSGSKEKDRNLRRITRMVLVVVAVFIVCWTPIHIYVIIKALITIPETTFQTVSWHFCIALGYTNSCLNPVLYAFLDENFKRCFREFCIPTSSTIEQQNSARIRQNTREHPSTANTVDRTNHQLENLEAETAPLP
Outline: (§2)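 Agonist activity tested on electrically stimulated isolated tissue twitch (mouse vas deferens and guinea pig ileum). ED40 is the concentration giving 40% inhibition of twitch height. Potency is given as the ratio of the ED40 of the reference agonist (normorphine, ethylketocyclazocine or DADLE) to that of the test compound. TS marks a curve too shallow to reach 40% inhibition. NA means no agonist activity was detected.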

[4] = molecular target: Mu-type opioid receptor (Cavia porcellus) (UniProt P97266); assay: Agonist potency against Opioid receptor mu 1 expressed as the ratio of the ED40 concentrations of the DADLE and compound in guinea pig ileum […]; format: functional, tissue-based; outline: as §2
Mu-type opioid receptor (Cavia porcellus), sequence (P97266 whole entry): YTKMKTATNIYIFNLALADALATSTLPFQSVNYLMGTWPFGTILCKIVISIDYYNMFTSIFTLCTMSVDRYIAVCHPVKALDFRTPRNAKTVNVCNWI

[5] = molecular target: Mu-type opioid receptor (Cavia porcellus) (UniProt P97266); assay: Agonist potency against Opioid receptor mu 1 expressed as the ratio of the ED40 concentrations of the ethylketocyclazocin and compound in guinea pig ileum; format: functional, tissue-based; outline: as §2
[6] = molecular target: Mu-type opioid receptor (Mus musculus) (UniProt P42866); assay: Antagonistic activity (Ke) against nor-morphine and Opioid receptor mu 1 of mouse vas deferens assay; format: functional, tissue-based
Outline: (§3)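 Mouse vas deferens antagonism was measured against normorphine (μ), ethylketocyclazocine (κ) or DADLE (δ in this tissue). Ke = [antagonist]/(DR − 1), where DR is the ratio of equiactive agonist concentrations with and without antagonist. Antagonist concentrations were chosen to give a dose ratio between 3 and 10 against the relevant agonist.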

[7] = molecular target: Delta-type opioid receptor (Mus musculus) (UniProt P32300); assay: Antagonistic activity (Ke) at Opioid receptor delta 1 was determined against DADLE in the mouse vas deferens (MVD) method.; format: functional, tissue-based; outline: as §3
Delta-type opioid receptor (Mus musculus), sequence (P32300 whole entry): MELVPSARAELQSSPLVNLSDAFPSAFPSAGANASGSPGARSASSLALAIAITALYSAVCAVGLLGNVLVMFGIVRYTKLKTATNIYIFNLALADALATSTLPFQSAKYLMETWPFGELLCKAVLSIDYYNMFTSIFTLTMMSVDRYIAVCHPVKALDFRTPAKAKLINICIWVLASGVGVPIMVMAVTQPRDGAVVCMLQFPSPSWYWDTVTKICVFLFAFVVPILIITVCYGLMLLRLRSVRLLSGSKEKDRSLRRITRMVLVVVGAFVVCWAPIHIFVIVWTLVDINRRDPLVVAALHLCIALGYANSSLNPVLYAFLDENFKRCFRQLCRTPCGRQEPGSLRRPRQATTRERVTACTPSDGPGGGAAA

[8] = molecular target: Kappa-type opioid receptor (Mus musculus) (UniProt P33534); assay: Antagonistic activity (Ke) at Opioid receptor kappa 1 was determined against ethylketocyclazocine in the mouse vas deferens (MVD); format: functional, tissue-based; outline: as §3
Kappa-type opioid receptor (Mus musculus), sequence (P33534 whole entry): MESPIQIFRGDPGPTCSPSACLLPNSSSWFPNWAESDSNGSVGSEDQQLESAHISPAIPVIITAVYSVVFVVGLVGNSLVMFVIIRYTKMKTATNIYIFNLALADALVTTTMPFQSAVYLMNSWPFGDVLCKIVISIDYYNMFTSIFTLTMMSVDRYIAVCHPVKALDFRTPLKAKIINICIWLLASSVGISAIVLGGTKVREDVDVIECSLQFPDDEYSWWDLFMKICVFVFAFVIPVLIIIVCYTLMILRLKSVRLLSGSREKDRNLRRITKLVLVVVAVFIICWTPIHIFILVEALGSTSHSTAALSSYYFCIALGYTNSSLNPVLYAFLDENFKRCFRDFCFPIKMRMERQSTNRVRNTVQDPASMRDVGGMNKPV

[9] = molecular target: Mu-type opioid receptor (Homo sapiens) (UniProt P35372); assay: Agonist potency against mu opioid receptor expressed as the ratio of the ED40 concentrations of the normorphine and compound in guinea pig ileum; NA= No agonist activity detected; format: functional, tissue-based; outline: as §2
Mu-type opioid receptor (Homo sapiens), sequence (P35372 whole entry): as the sequence (P35372 whole entry, looked up) above

[10] = molecular target: Delta-type opioid receptor (Mus musculus) (UniProt P32300); assay: Antagonistic activity (Ke) at Opioid receptor delta 1 was determined against DADLE in the mouse vas deferens (MVD); format: functional, tissue-based; outline: as §3
[11] = molecular target: Mu-type opioid receptor (Homo sapiens) (UniProt P35372); assay: Agonist potency against mu opioid receptor expressed as the ratio of the ED40 concentrations of the DADLE and compound in guinea pig ileum; NA= No agonist activity detected; format: functional, tissue-based; outline: as §2
[12] = molecular target: Mu-type opioid receptor (Homo sapiens) (UniProt P35372); assay: Agonist potency against mu opioid receptor expressed as the ratio of the ED40 concentrations of the ethylketocyclazocin and compound in guinea pig ileum; format: functional, tissue-based; outline: as §2
[13] = molecular target: Mu-type opioid receptor (Cavia porcellus) (UniProt P97266); assay: (§4) Agonist potency against Opioid receptor mu 1 expressed as the ratio of the ED40 concentrations of the normorphine and compound in guinea pig ileum; NA= No agonist activity detected; format: functional, tissue-based; outline: as §2
[14] = molecular target: Mu-type opioid receptor (Mus musculus) (UniProt P42866); assay: as §4; format: functional, tissue-based; outline: as §2
[15] = molecular target: Mu-type opioid receptor (Homo sapiens) (UniProt P35372); assay: Agonist potency against mu opioid receptor expressed as the ratio of the ED40 concentrations of the DADLE and compound in guinea pig ileum; format: functional, tissue-based; outline: as §2
[16] = molecular target: Mu-type opioid receptor (Homo sapiens) (UniProt P35372); assay: Agonist potency against mu opioid receptor expressed as the ratio of the ED40 concentrations of the ethylketocyclazocin and compound in guinea pig ileum TS= Too shallow to estimate ED40; format: functional, tissue-based; outline: as §2
[17] = molecular target: Mu-type opioid receptor (Homo sapiens) (UniProt P35372); assay: Agonist potency against mu opioid receptor expressed as the ratio of the ED40 concentrations of the normorphine and compound in guinea pig ileum; TS= Too shallow to estimate ED40; format: functional, tissue-based; outline: as §2
[18] = molecular target: T1, Opioid receptors; mu & delta (Homo sapiens); assay: Selectivity ratio was determined using the Ke value of Opioid receptor delta 1 to that of mu receptor; outline: as §1
[19] = molecular target: Mu-type opioid receptor (Cavia porcellus) (UniProt P97266); assay: Agonist potency against Opioid receptor mu 1 expressed as the ratio of the ED40 concentrations of the ethylketocyclazocin and compound in guinea pig ileum TS= Too shallow to estimate ED40; format: functional, tissue-based; outline: as §2

Opioid receptors; mu & kappa (Homo sapiens), sequence (P35372 whole entry, looked up): as above
Opioid receptors; mu & kappa (Homo sapiens), sequence (P41145 whole entry, looked up): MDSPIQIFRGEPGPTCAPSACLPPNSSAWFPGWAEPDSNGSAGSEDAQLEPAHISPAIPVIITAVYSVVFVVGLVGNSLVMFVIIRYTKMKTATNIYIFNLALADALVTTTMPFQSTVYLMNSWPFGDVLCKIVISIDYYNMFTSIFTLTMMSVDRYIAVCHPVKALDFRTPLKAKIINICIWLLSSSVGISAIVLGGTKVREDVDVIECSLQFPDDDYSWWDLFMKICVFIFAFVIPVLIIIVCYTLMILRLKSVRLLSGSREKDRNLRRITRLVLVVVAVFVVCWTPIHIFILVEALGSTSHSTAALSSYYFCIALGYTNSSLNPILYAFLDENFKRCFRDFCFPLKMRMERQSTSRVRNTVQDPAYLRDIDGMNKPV

SMILES | Selectivity ratio [1] | Selectivity ratio [2] | Ke [6] | Ke [7] | Ke [8] | Ratio [9] | Ke [10] | Ratio [11] | Ratio [12] | other results
COc1cccc2c1[C@]13CCN(CC4CC4)[C@H](C2)[C@]1(OC)CCC(=O)C3 | 28 | 110 | – | – | – | – | – | – | – | –
CO[C@@]12CCC(=O)C[C@@]13CCN(CC1CC1)[C@@H]2Cc1ccccc13 | – | – | – | – | – | – | – | – | – | Ratio [3]: 0.0004; Ratio [4]: 0.004; Ratio [5]: 0.0008
C=CCN1CC[C@]23CC(=O)CC[C@@]2(OC)[C@H]1Cc1cccc(OC)c13 | – | – | 230 nM | 6.45 µM | 6040 nM | – | – | – | – | –
C=CCN1CC[C@]23CC(=O)CC[C@@]2(OCC)[C@H]1Cc1cccc(OC)c13 | 32 | 46 | 81 nM | – | 2560 nM | inactive | 3740 nM | inactive | 0.0004 | –
CO[C@@]12CCC(=O)C[C@@]13CCN(CC1CC1)[C@@H]2Cc1cccc(OC(C)C)c13 | 22 | 105 | 108 nM | – | 2410 nM | – | 11300 nM | inactive | – | –
CO[C@@]12CCC(=O)C[C@@]13CCN(CC1CC1)[C@@H]2Cc1cccc(O)c13 | – | – | – | – | – | – | – | – | – | Ratio [13]: inactive; Ratio [14]: 0.001; Ratio [5]: 0.0007
C=CCN1CC[C@]23CC(=O)CC[C@@]2(OCC)[C@H]1Cc1ccc(OC)c(OC)c13 | 34 | 3.6 | 184 nM | – | 6190 nM | – | 665 nM | – | 0.001 | Ratio [15]: 1
CCO[C@@]12CCC(=O)C[C@@]13CCN(CC1CC1)[C@@H]2Cc1cccc(OC)c13 | 52 | 98 | 21.7 nM | – | 1130 nM | inactive | 2130 nM | inactive | 0.0014 | –
CCCCOc1cccc2c1[C@]13CCN(CC4CC4)[C@H](C2)[C@]1(OC)CCC(=O)C3 | – | – | 21 nM | 2.05 µM | 811 nM | – | – | – | – | –
COc1ccc2c(c1OC)[C@]13CCN(CC4CC4)[C@H](C2)[C@]1(OC)CCC(=O)C3 | – | – | 120 nM | 0.744 µM | 2100 nM | inactive | – | inactive | – | Ratio [16]: inactive
CCO[C@@]12CCC(=O)C[C@@]13CCN(CC1CC1)[C@@H]2Cc1ccc(OC)c(OC)c13 | 115 | 33 | 46 nM | – | 5300 nM | – | 1540 nM | inactive | 0.0015 | Ratio [17]: inactive
CO[C@@]12CCC(=O)[C@@H]3Oc4cccc5c4C31CCN(CC1CC1)[C@@H]2C5 | – | – | 168 nM | 4.03 µM | 648 nM | – | – | – | – | Selectivity ratio [18]: 24
C=CCN1CC[C@]23CC(=O)CC[C@@]2(OC)[C@H]1Cc1ccc(OC)c(OC)c13 | – | – | 118 nM | – | 3900 nM | inactive | 179 nM | inactive | – | Ratio [19]: inactive
